Data on 24 compounds can be found in ChEMBL document CHEMBL4627290, “Synthesis and biological evaluation of chepraecoxin A derivatives as α-glucosidase inhibitors” (Bioorg Med Chem Lett, 2020).

The pIC50 is the IC50 on a negative log10 scale, so that one unit is a factor of ten. By inhibition is commonly meant the percentage by which the read-out fell short of the control. A low value points to a weak effect. For orientation: pKi means the Ki on a negative log10 scale, so that one unit is a factor of ten.

pIC50, pKi: −log10 of the molar value.

Assay [1] is described as follows: Inhibition of alpha-glucosidase (unknown origin). Also on record: species or system Homo sapiens. The procedure, abridged: (§1)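 Single-point screen at 500 μM inhibitor, with acarbose as positive control. Derivatives exceeding 50% inhibition were taken on to a dose-response series at several concentrations to derive IC50. Values are mean ± SD, n = 3.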
A short description of assay [2]: Inhibition of alpha-glucosidase (unknown origin) at 500 uM relative to control. As to conditions: Homo sapiens. The procedure, abridged: as §1
Assay [3] is described as follows: Potency index, ratio of chepraecoxinA IC50 to test compound IC50 for inhibition of alpha-glucosidase (unknown origin). Particulars: Homo sapiens.
Assay [4] in a line: Non-competitve inhibition of alpha-glucosidase (unknown origin) by Dixon-plot analysis. Also on record: species or system Homo sapiens. An outline of the steps: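 Kinetic study run at varied substrate concentrations. Inhibition type was assigned from a Lineweaver-Burk plot (Vm and Km compared), and the inhibition constant Ki was read from a Dixon plot.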

`C[C@H]1C[C@@]23CC[C@H]4[C@@](C)([C@@H](OC(=O)c5ccccc5)CC[C@@]4(C)C(=O)O)[C@@H]2CC[C@H]1C3` had a negative-log IC50 (pIC50) in assay [1] of 4.34. In assay [2], `C=C1C[C@@]23CC[C@H]4[C@@](C)(/C(=N/O)CC[C@@]4(C)C(=O)O)[C@@H]2CC[C@H]1C3` came in with an inhibition of 77.2%. This compound had a pIC50 in assay [1] of 3.48. The compound `CCCCC/C=C/C(=O)O[C@H]1CC[C@@](C)(C(=O)O)[C@H]2CC[C@@]34C[C@H](CC[C@H]3[C@]12C)[C@@H](C)C4` yielded an inhibition in assay [2] of 91.8%. Further, in assay [1], the pIC50 is 4.77. Moreover, the Ratio IC50 in assay [3] came to 17. In the same order, the values of `CC(=O)O[C@H]1CC[C@@](C)(C(=O)O)[C@H]2CC[C@@]34C[C@H](CC[C@H]3[C@]12C)[C@@H](C)C4` are 98.4%, 3.83 and 2. As for `C[C@H]1C[C@@]23CC[C@H]4[C@@](C)([C@@H](OC(=O)CCC(=O)O)CC[C@@]4(C)C(=O)O)[C@@H]2CC[C@H]1C3`, the inhibition in assay [2] was 17.8%.

As for `C[C@H]1C[C@@]23CC[C@H]4[C@](C)([C@@H]2CC[C@H]1C3)[C@@H](O)CC[C@@]4(C)C(=O)O`, in assay [2], the inhibition came to 17.3%. `CCCCCCCCCCCCCCCCCC(=O)O[C@H]1CC[C@@](C)(C(=O)O)[C@H]2CC[C@@]34C[C@H](CC[C@H]3[C@]12C)[C@@H](C)C4`: the inhibition in assay [2] turned out to be 94.2%. For the same compound, the pIC50 in assay [1] was 4.49. In the case of `C=C1C[C@@]23CC[C@H]4[C@@](C)([C@@H](OC(C)=O)CC[C@@]4(C)C(=O)O)[C@@H]2CC[C@H]1C3`, in assay [2], the inhibition turned out to be 95%. In addition, in assay [1], the pIC50 is 3.56. In the case of `C[C@H]1C[C@@]23CC[C@H]4[C@@](C)(C(=O)CC[C@@]4(C)C(=O)O)[C@@H]2CC[C@H]1C3`, in assay [2], the inhibition is 13.2%. Still for that read-out and setting: to `C=C1C(=O)[C@@]23CC[C@H]4[C@@](C)([C@@H](OC(C)=O)CC[C@@]4(C)C(=O)O)[C@@H]2CC[C@H]1C3` belongs 18.6%; to `C=C1C[C@@]23CC[C@H]4[C@@](C)([C@@H](OC(C)=O)CC[C@@]4(C)C(=O)OC)[C@@H]2CC[C@H]1C3`, 45.4%.

As to `C=C1C[C@@]23CC[C@H]4[C@](C)([C@@H]2CC[C@H]1C3)[C@@H](O)CC[C@@]4(C)C(=O)O`, the inhibition in assay [2] was 52%. Also, the negative logarithm of the IC50 (pIC50) in assay [1] was 3.27. On to `CCCC(=O)O[C@H]1CC[C@@](C)(C(=O)O)[C@H]2CC[C@@]34C[C@H](CC[C@H]3[C@]12C)[C@@H](C)C4`, for which, in assay [2], the inhibition stood at 98%. Moreover, the pIC50 in assay [1] is 4.32. `C[C@H]1C[C@@]23CC[C@H]4[C@@](C)([C@@H](OC(=O)/C=C/c5ccccc5)CC[C@@]4(C)C(=O)O)[C@@H]2CC[C@H]1C3` gave a negative logarithm of the IC50 (pIC50) in assay [1] of 4.77. Besides, the Ratio IC50 in assay [3] was 17. Consider `C=C1C[C@@]23CC[C@H]4[C@@](C)(C(=O)CC[C@@]4(C)C(=O)O)[C@@H]2CC[C@H]1C3`, for which the inhibition in assay [2] was found to be 19.4%. Compound `CC(=O)O[C@H]1CC[C@@](C)(C(=O)O)[C@H]2CC[C@]34CC(=O)[C@@H](CC[C@H]3[C@]12C)C4` registered an inhibition in assay [2] of 78.8%. Besides, the negative-log IC50 (pIC50) in assay [1] was 3.58.

As to `C[C@H]1C[C@@]23CC[C@H]4[C@@](C)([C@@H](OC(=O)C5CCCCC5)CC[C@@]4(C)C(=O)O)[C@@H]2CC[C@H]1C3`, in assay [4], the pKi is 4.71. In addition, in assay [1], the pIC50 was 4.79. Moreover, the Ratio IC50 in assay [3] is 17.

For `CC(=O)O[C@H]1CC[C@@](C)(C(=O)O)[C@H]2CC[C@@]34C[C@H](CC[C@H]3[C@]12C)[C@@](O)(CO)C4`, in assay [2], the inhibition was determined as 7.5%.

`CCCCCCCC(=O)O[C@H]1CC[C@@](C)(C(=O)O)[C@H]2CC[C@@]34C[C@H](CC[C@H]3[C@]12C)[C@@H](C)C4` had an inhibition in assay [2] of 95.5%. Moreover, in assay [1], the pIC50 is 4.64. For the compound `C[C@H]1C[C@@]23CC[C@H]4[C@@](C)([C@@H](OC(=O)c5cccnc5)CC[C@@]4(C)C(=O)O)[C@@H]2CC[C@H]1C3`, in assay [2], the inhibition was 93%. For the same compound, the negative-log IC50 (pIC50) in assay [1] is 4.15. In the same order, the values of `C[C@H]1O[C@H](O[C@H]2[C@H](O)[C@@H](O)[C@@H](O[C@H]3[C@H](O)[C@@H](O)C(O)O[C@@H]3CO)O[C@@H]2CO)[C@H](O)[C@@H](O)[C@@H]1N[C@H]1C=C(CO)[C@@H](O)[C@H](O)[C@H]1O` (stereo not given in full) [ACARBOSE] are 79.8% and 3.89.

As for `C=C1[C@H]2CC[C@@H]3[C@@](CC[C@H]4[C@@]3(C)[C@@H](OC(C)=O)CC[C@@]4(C)C(=O)O)(C2)[C@H]1O`, the inhibition in assay [2] was 22.1%.

As for `COC(=O)[C@]1(C)CC[C@H](OC(C)=O)[C@@]2(C)[C@@H]3CC[C@H]4C[C@@]3(CC[C@@H]21)C[C@@H]4C`, in assay [2], the inhibition was found to be 11.4%. `CC(=O)O[C@H]1CC[C@@](C)(C(=O)O)[C@H]2CC[C@@]34C[C@H](CC[C@H]3[C@]12C)[C@@]1(CO1)C4`: in assay [2], the inhibition was determined as 9.6%.
